Results reported in publication PMC3288198 (ACS Chemical Biology, 2011).
Like-named read-outs stand apart in the source and are kept apart here.

What was measured:
[1] = molecular target: HDAC4 (Homo sapiens, UniProt P56524); assay: HDAC deacetylase homogenous fluorescence assay, HDAC4; assay type: biochemical
[2] = molecular target: HDAC9 (Homo sapiens, UniProt Q9UKV0); assay: HDAC deacetylase homogenous fluorescence assay, HDAC9; assay type: biochemical
Method in brief: (§1)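 Recombinant human enzyme (HDAC5, 8, 9 baculovirus-expressed) incubated with serially diluted test compound over a 12-point titration. Substrate: trifluoroacetylated AMC-K(TFA)GL. Peptidase development releases MCA, read at ex 355/em 460 nm. Activity normalised to plate controls. IC50 and SD by non-linear regression; Ki by Cheng-Prusoff, Ki = IC50/(1+[S]/Km).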

[3] = molecular target: HDAC5 (Homo sapiens, UniProt Q9UQL6); assay: HDAC deacetylase homogenous fluorescence assay, HDAC5; assay type: biochemical
Method in brief: as §1

[4] = molecular target: T1, HDAC8 (Homo sapiens, UniProt Q9BY41); assay: HDAC deacetylase homogenous fluorescence assay, HDAC8; assay type: biochemical
T1 sequence (Q9BY41 1-377): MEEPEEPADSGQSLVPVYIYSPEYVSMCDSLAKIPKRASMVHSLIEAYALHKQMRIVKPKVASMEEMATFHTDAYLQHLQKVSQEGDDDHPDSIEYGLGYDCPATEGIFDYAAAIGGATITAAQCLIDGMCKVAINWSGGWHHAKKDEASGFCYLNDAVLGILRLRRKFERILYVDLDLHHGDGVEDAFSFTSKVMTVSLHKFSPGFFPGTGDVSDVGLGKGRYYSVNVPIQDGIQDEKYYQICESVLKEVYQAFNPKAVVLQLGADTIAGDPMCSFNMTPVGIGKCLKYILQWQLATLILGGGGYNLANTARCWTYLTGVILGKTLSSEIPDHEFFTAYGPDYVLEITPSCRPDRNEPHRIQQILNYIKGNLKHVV
Method in brief: as §1

[5] = molecular target: HDAC3/N-CoR2 (Homo sapiens, UniProt O15379); assay: HDAC deacetylase homogenous fluorescence assay, HDAC3; assay type: biochemical
Method in brief: (§2)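 Baculovirus-expressed recombinant human enzyme (HDAC3 as HDAC3/N-CoR2 complex) incubated with serially diluted test compound over a 12-point titration. Substrate: acetylated AMC-K(Ac)GL. Deacetylated product cleaved by lysine peptidase to free MCA, read at ex 355/em 460 nm. Data normalised to control plate by plate. IC50 and SD from non-linear regression; Ki via Cheng-Prusoff, Ki = IC50/(1+[S]/Km).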

[6] = molecular target: T2, HDAC11 (Homo sapiens, UniProt Q96DB2); assay: HDAC deacetylase homogenous fluorescence assay, HDAC11; assay type: biochemical
T2 sequence (Q96DB2 1-347): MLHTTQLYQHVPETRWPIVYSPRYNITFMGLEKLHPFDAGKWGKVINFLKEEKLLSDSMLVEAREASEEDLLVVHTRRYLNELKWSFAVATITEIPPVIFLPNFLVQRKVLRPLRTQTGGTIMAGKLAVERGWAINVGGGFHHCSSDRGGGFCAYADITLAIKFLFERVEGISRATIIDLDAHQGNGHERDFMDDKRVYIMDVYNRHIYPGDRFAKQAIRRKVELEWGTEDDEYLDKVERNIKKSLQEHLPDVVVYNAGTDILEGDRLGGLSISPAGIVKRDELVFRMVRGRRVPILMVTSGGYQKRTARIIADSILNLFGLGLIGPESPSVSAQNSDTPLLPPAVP

[7] = molecular target: HDAC1 (Homo sapiens, UniProt Q13547); assay: HDAC deacetylase homogenous fluorescence assay, HDAC1; assay type: biochemical
Method in brief: as §2

[8] = test system: non-proliferating PBMC (no mitogen stimulation); assay: Viability of resting PBMC; assay type: cell-based, human
[9] = test system: ubiquitinated protein; assay: Western blot of total ubiquitinated protein in MV4-11 cells; assay type: cell-based, human; conditions: within 3 hr
[10] = test system: acetylated tubulin; assay: Western blot of acetylated tubulin in MV4-11 cells; assay type: cell-based, human
Method in brief: (§3)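 MV4-11 cells (10% heat-inactivated FBS, 37°C, 5% CO2) treated with test compound at a range of concentrations. Washed in cold HBSS and lysed 30 min in low-salt Tris pH 7.4 buffer with protease/phosphatase inhibitors and 1 μM TSA, then sonicated. LDS-denatured lysates run on 4–12% gradient gels. Probes: acetyl-H3, acetyl-H4, total H3, acetyl-α-tubulin, tubulin. HRP secondary, ECL read-out.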

[11] = test system: acetylated histone H3 and H4; assay: Western blot of acetylated histone H3/H4 in MV4-11 cells; assay type: cell-based, human
Method in brief: as §3

[12] = read-out: HDAC4 IC50, 12 point titration, trifluoroacetylated substrate
[13] = read-out: HDAC4 Ki, converted from IC50 using Cheng-Prusoff equation
[14] = read-out: HDAC9 IC50, 12 point titration, trifluoroacetylated substrate
[15] = read-out: HDAC9 Ki, converted from IC50 using Cheng-Prusoff equation
[16] = read-out: HDAC5 IC50, 12 point titration, trifluoroacetylated substrate
[17] = read-out: HDAC5 Ki, converted from IC50 using Cheng-Prusoff equation
[18] = read-out: HDAC8 IC50, 12 point titration, trifluoroacetylated substrate
[19] = read-out: HDAC8 Ki, converted from IC50 using Cheng-Prusoff equation
[20] = read-out: HDAC3 IC50, 12 point titration, acetylated substrate
[21] = read-out: HDAC3 Ki, converted from IC50 using Cheng-Prusoff equation
[22] = read-out: HDAC11 IC50, 12 point titration, trifluoroacetylated substrate
[23] = read-out: HDAC1 IC50, 12 point titration, acetylated substrate
[24] = read-out: HDAC1 Ki, converted from IC50 using Cheng-Prusoff equation

Chain of HDAC1 (Q13547 whole entry): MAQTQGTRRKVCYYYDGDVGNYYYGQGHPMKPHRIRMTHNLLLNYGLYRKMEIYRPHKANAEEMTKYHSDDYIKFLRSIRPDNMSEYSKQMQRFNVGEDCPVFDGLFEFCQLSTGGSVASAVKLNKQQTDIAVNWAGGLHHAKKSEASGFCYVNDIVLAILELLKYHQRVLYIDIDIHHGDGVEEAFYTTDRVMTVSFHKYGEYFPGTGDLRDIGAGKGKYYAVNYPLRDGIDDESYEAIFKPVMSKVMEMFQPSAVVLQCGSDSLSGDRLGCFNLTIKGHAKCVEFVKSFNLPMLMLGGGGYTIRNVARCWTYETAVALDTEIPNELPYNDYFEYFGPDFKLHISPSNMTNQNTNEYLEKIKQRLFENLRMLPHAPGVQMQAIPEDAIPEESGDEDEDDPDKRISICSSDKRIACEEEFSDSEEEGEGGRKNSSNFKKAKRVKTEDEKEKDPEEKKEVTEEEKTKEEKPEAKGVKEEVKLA
Chain of HDAC5 (Q9UQL6 whole entry): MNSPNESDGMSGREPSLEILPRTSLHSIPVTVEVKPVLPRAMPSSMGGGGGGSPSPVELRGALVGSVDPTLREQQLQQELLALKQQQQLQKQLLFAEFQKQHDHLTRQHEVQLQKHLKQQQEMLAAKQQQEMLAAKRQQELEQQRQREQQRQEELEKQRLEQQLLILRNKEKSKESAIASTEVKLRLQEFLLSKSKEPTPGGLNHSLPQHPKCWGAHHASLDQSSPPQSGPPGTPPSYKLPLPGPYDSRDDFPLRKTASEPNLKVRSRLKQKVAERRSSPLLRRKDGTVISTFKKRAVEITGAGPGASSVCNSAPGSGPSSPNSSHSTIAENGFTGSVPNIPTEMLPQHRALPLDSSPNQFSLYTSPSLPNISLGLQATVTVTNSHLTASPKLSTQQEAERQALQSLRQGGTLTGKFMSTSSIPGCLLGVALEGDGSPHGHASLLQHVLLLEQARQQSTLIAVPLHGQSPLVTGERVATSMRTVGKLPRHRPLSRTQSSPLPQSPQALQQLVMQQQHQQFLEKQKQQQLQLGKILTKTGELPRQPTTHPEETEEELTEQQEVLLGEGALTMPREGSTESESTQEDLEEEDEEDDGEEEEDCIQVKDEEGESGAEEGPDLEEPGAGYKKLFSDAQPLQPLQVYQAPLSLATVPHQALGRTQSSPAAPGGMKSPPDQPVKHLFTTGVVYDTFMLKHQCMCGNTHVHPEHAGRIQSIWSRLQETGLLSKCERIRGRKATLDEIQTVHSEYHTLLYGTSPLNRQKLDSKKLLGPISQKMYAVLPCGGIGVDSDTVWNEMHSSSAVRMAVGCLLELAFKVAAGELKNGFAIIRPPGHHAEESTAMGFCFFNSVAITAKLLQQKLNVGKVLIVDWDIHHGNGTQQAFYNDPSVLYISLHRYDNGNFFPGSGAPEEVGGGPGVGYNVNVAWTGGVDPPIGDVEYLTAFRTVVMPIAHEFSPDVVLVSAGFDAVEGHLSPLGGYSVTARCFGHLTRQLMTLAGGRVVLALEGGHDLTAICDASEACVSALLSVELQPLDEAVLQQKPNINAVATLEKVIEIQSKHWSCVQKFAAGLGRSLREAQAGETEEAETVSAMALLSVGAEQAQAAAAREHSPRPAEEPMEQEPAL
Chain of HDAC9 (Q9UKV0 whole entry): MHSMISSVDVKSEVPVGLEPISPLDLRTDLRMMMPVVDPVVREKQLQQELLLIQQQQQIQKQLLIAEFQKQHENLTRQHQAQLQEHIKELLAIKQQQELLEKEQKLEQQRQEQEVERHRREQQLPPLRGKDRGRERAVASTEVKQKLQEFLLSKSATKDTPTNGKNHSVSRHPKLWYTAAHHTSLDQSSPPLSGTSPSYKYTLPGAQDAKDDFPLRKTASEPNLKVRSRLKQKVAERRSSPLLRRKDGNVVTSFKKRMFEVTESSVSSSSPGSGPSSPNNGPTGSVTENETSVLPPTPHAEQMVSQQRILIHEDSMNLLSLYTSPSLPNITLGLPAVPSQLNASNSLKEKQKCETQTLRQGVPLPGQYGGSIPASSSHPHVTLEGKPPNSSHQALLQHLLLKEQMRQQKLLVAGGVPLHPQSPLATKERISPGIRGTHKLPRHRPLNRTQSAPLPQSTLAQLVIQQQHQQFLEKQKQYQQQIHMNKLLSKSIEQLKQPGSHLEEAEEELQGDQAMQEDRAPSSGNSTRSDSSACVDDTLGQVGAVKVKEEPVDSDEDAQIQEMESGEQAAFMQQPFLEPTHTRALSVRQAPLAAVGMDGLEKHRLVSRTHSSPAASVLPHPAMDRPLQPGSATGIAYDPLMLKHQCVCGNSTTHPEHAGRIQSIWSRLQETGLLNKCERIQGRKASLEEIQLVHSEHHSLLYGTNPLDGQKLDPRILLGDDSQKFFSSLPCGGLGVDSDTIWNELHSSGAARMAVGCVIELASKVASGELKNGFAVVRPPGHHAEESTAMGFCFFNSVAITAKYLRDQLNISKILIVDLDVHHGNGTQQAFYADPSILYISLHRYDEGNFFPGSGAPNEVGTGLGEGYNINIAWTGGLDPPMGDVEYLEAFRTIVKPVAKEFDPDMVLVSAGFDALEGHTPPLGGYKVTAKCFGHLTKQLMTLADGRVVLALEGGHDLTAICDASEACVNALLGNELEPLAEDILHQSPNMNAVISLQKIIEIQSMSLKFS
Chain of HDAC4 (P56524 whole entry): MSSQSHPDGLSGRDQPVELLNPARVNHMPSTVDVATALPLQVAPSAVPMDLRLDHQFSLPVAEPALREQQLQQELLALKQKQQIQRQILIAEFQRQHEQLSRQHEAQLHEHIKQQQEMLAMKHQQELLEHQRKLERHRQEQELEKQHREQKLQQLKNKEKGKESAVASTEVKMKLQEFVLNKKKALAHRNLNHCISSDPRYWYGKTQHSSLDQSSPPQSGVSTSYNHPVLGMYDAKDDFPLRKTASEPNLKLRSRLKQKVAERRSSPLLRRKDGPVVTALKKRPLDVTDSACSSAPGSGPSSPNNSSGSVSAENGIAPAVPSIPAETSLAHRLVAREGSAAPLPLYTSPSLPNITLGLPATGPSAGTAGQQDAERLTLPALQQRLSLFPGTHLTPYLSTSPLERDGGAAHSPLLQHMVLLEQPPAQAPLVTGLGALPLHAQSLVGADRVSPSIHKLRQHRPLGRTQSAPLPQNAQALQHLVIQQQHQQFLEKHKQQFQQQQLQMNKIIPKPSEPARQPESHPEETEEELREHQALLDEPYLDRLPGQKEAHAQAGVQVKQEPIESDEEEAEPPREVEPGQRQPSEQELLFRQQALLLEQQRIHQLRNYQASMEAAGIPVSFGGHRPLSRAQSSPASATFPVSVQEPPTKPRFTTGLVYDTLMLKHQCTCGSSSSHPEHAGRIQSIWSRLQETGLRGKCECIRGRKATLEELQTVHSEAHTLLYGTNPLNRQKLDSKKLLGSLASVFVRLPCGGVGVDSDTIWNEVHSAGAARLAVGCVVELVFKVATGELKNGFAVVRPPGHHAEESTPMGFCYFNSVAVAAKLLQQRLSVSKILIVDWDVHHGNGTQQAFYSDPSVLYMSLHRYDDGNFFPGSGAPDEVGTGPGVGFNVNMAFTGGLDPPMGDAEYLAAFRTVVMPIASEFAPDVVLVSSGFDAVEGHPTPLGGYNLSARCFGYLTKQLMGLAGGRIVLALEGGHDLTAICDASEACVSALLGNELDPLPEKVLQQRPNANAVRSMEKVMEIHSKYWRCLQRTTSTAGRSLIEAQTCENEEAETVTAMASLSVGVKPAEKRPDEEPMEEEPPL
Chain of HDAC3/N-CoR2 (O15379 whole entry): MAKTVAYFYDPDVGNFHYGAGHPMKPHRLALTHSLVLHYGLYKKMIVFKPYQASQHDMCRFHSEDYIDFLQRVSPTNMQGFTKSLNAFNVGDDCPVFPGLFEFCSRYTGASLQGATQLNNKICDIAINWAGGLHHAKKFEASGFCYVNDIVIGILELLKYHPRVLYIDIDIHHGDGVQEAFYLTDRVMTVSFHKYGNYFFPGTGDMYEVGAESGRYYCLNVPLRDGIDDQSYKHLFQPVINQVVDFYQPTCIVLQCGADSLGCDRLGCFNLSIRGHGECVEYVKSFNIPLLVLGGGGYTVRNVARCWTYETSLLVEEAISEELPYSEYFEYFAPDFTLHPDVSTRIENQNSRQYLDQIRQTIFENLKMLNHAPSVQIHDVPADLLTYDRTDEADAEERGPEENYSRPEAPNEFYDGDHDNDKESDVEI
Chain of HDAC3/N-CoR2 (Q9Y618 395-489 partner limits assumed): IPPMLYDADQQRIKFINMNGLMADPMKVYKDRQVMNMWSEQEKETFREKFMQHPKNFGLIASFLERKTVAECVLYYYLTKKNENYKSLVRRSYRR

| Structure (SMILES) | IC50 [1, 12] [nM] | Ki [1, 13] [nM] | IC50 [2, 14] [nM] | Ki [2, 15] [nM] | IC50 [3, 16] [nM] | Ki [3, 17] [nM] | IC50 [4, 18] [nM] | Ki [4, 19] [nM] | IC50 [5, 20] [nM] | Ki [5, 21] [nM] | IC50 [6, 22] [nM] | IC50 [7, 23] [nM] | Ki [7, 24] [nM] | IC50 [1] [nM] | Ki [1] [nM] | IC50 [2] [nM] | IC50 [3] [nM] | Ki [3] [nM] | IC50 [4] [nM] | IC50 [5] [nM] | other results |
| --- | --- | --- | --- | --- | --- | --- | --- | --- | --- | --- | --- | --- | --- | --- | --- | --- | --- | --- | --- | --- | --- |
| OC[C@H]1O[C@H]([S-])[C@H](O)[C@@H](O)[C@@H]1O.[Au+] [Aurothioglucose, 1-thio-D-glucopyronaose gold salt] | 4100 ± 2100 | 700 | 2800 ± 100 | 1190 | 720 ± 500 | 390 | 1400 ± 300 | 1110 | 11500 ± 3200 | 1230 | > 180000 | 4400 ± 1100 | 470 |  |  |  |  |  |  |  |  |
| O=c1c2ccccc2[se]n1-c1ccccc1 [Ebselen, 2-phenyl-1,2-benzisoselenazol-3(2H)-one] |  |  |  |  |  |  |  |  |  |  |  |  |  | 1200 ± 200 | 200 | 970 ± 500 | 780 ± 100 | 420 | 350 ± 200 | 2100 ± 1500 | Ki [5]: 230 nM; IC50 [6]: 22500 ± 2400 nM; Ki [6]: 4410 nM; IC50 [7]: 1500 ± 400 nM; Ki [7]: 150 nM |
| NC(N)=Nc1ccc2[nH]c3c(c2c1)C[C@@]1(O)[C@H]2Cc4ccc(O)c5c4[C@@]1(CCN2CC1CC1)[C@H]3O5 [GNTI, guanidinyl-naltrindole di-trifluoroacetate] | 13400 ± 1600 | 2290 | 12300 ± 1700 | 5230 | 700 ± 100 | 380 | 2000 ± 400 | 1580 | 22700 ± 3100 | 2430 | > 180000 | 30200 ± 7300 | 3240 |  |  |  |  |  |  |  |  |
| O=C1C(SCCO)=C(SCCO)C(=O)c2ccccc21 [NSC-95397, 2,3-bis[(2-Hydroxyethyl)thio]-1,4-naphthoquinone] |  |  |  |  |  |  |  |  |  |  |  |  |  | 7200 ± 2800 | 1230 | 4800 ± 1400 | 3100 ± 200 | 1680 | 1300 ± 100 | > 100000 | effect on resting (non-proliferating) PBMC viability [8]: inactive; effect on resting (non-proliferating) PBMC viability ([8]; listed as NSC): not affected; total ubiquitinated protein level [9]: increase in total ubiquitinated protein level; induction of acetylated tubulin [10]: induces hyperacetylated tubulin; effect on acetylated histone H3/H4 levels [11]: without an increase in acetylated histone levels; Ki [2]: 2040 nM; Ki [4]: 1030 nM; IC50 [6]: 37800 ± 1400 nM; Ki [6]: 7410 nM; IC50 [7]: > 180000 nM |
| COc1ccc2c(c1)CC[C@@H]1[C@@H]2CC[C@]2(C)[C@@H](NCCCCCCN3C(=O)C=CC3=O)CC[C@@H]12 [U-73122, 1-[6-[[(17beta)-3-methoxyestra-1,3,5([10])-trien-17-yl]amion]hexyl]-1H-pyrrole-2,5-dione] | 31200 ± 200 | 5330 | 29800 ± 5600 | 12700 | 10500 ± 7400 | 5680 | 10900 ± 3100 | 8630 | 6200 ± 4000 | 660 | > 180000 | 38400 ± 15500 | 4110 |  |  |  |  |  |  |  |  |
